Compound activity deposited in PubChem BioAssay by The Scripps Research Institute Molecular Screening Center.
M5 PAM: positive allosteric modulators of human muscarinic M5 receptor | P08912 | CHO-K1 hM5, Fluo-8 calcium, ACh EC20 PAM; 0% = ACh EC20, 100% = ACh EC100 | activation, % at 3 µM | 360,000 tested, 0.3% active | AID 624038;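 active = activation above the run cutoff, the mean activation of all test compounds plus 3 SD, cut at about 18% in these data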
Target sequence (P08912 whole entry, looked up): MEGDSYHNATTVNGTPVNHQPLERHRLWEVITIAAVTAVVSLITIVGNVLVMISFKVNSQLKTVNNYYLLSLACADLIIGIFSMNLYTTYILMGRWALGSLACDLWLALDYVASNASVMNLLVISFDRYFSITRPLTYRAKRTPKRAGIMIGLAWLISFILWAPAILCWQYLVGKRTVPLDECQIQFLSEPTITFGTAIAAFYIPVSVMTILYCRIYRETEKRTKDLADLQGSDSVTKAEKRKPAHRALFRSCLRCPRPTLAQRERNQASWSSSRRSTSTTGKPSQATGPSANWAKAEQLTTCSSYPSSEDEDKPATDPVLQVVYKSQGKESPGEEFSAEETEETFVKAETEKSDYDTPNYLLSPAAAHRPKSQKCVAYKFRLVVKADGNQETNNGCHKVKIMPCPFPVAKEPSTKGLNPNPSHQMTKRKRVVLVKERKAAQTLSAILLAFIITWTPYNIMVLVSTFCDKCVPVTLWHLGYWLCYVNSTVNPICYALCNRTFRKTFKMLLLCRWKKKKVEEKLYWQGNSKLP
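Measured by: Fluo-8 calcium fluorescence; material: human M5 receptor in CHO-K1 cells; schedule: Post-acetylcholine fluorescence recording 140 s; benchmarks: low control EC20 acetylcholine (0%), high control EC100 acetylcholine (100%); read-out: Max/basal fluorescence ratio as % of EC20–EC100 ACh window; compound: single dose, 3 µM nominal final test concentration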
M1 PAM: potentiates human M1 receptor response to acetylcholine | P11229 | CHO-K1 hM1, Fluo-8 calcium fluorescence, ACh EC20; 0% = ACh EC20, 100% = maximal ACh | activation, % at 3 µM | 360,000 tested, 0.088% active | AID 588819; in the data active = activation above about 19%, passing the limit was not always enough
CHRM1 antagonist: antagonists of human M1 muscarinic receptor; 360,000 tested, 1.3% active; P11229; CHO-K1 hM1, Fluo-8 calcium fluorescence, ACh EC80 antagonist; AID 588852; inhibition, % at 3 µM;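 active = percent inhibition above its own plate's cutoff, namely the mean of that plate's compound wells plus 3 SD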;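 note: peak over basal fluorescence ratio during 140 s after agonist addition; 0% = ACh EC80 plus DMSO and 100% = DMSO alone without agonist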
CHRM5 antagonist: CHRM5 antagonism in calcium assay; inhibition, % at 3 µM; AID 624040; 360,000 tested, 0.59% active; P08912; CHO-hM5 cells, Fluo-8 calcium fluorescence, ACh EC80;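 active = inhibition above a per-plate cutoff, the mean of that plate's test compounds plus 3 SD, cut at about 27% in these data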;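 note: 0% = acetylcholine EC80 with DMSO and 100% = DMSO without agonist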
M5 ag: agonists of human muscarinic M5 receptor (CHRM5); P08912; CHO-K1 hM5 cells, Fluo-8 calcium fluorescence; 0% DMSO wells, 100% maximal acetylcholine response; activation, % at 3 µM; 360,000 tested, 0.19% active;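 active = activation above the run's mean over test compounds plus 3 SD, cut at about 23% in these data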;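 note: signal is peak over basal fluorescence ratio across the kinetic read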
M1 ag: activates human CHRM1 receptor | P11229 | CHO-K1 hM1, Fluo-8 calcium fluorescence, agonist mode; 0% DMSO, 100% acetylcholine EC100 | 360,000 tested, 0.33% active | activation, % at 3 µM;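 active = activation above the run's mean compound activation plus 3 SD, cut at about 16% in these data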;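 note: peak over basal fluorescence ratio within a 140 s kinetic read after compound addition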
An asterisk follows results filed as active; . = no result shown. A selection: hits, their analogues and other compounds. The true share with any hit is near 2.2%.

SMILES	M5 PAM	M1 PAM	CHRM1 antagonist	CHRM5 antagonist	M5 ag	M1 ag
Cc1ccnc(NS(=O)(=O)c2ccc(NC(=O)C34CC5CC(CC(C5)C3)C4)cc2)n1	28*	9	-7	0	-4	-1
COc1cc(CCCN2C(=S)NC[C@H]2Cc2ccc(O)cc2)cc(OC)c1OC	-12	5	-5	4	10	4
COc1ccc(C)cc1NC(=O)CCCN1C(=O)C(c2ccccc2)Oc2cccnc21 (stereo unspecified)	-10	3	-6	15	-3	-1
COc1ccc(-c2noc(N3CCC(C(=O)NCCCN4CCC(C)CC4)CC3)n2)cc1	-2	-21	32*	0	-3	-12
c1ccc(C(c2nnnn2C2CCCC2)N2CCCCCC2)nc1 (stereo unspecified)	-9	-27	34*	0	-7	-13
COc1cccc(CN2CCN(C(=O)Nc3ccc([N+](=O)[O-])cc3)CC2)c1	-5	-10	31*	-1	-2	-3
Cc1ccc(S(=O)(=O)Nc2cccc(C(=O)NCC(c3ccco3)N(C)C)c2)cc1F (stereo unspecified)	-7	-25	43*	7	-10	-7
CC1CCN(CC(=O)Nc2ccc(S(=O)(=O)NC3CC3)cc2)CC1	-4	-25	74*	4	-19	-6
O=[N+]([O-])c1ccc(CN2CCSCC2)cc1	22*	16	-15	-11	2	2
O=C(CCNS(=O)(=O)c1ccc(Br)cc1)N1CCN(c2ccccc2O)CC1	-1	-2	-6	1	4	-2
Fc1cccc(Cc2c(-c3ccc(Cl)cc3)nc3c(Cl)cc(C(F)(F)F)cn23)c1	3	7	-27	-6	0	-1
COCCn1nnnc1C(c1cccc(OC)c1OC)N1CCN(C2CCCCC2)CC1 (stereo unspecified)	0	24*	-81	2	-5	-2
OCc1ccnc2c(O)cccc12	22*	8	-11	1	0	2
COCCNC(=O)C1CCCN(Cc2ccc(Cl)cc2)CC1 (stereo unspecified)	-1	-2	-1	5	-1	-6
O=C1CC(N2CCN(C/C=C/c3ccccc3)CC2)C(=O)N1Cc1cccs1 (stereo unspecified)	-33	-24	87*	39*	-10	-8
Cc1ccc(C)n1-n1c(C)nc2sc3c(c2c1=O)CCCCC3	-19	-21	28*	11	-8	-5
CCCCCCOc1ccc(N2C(=O)CC(N3CCN(CCN=CC4C(=O)CC(C)(C)CC4=O)CC3)C2=O)cc1 (stereo unspecified)	-7	-9	8	13	-3	0
COc1ccc(C(C(=O)NC(C)(C)C)N(C(=O)CCC(=O)Nc2cc(C)on2)c2ccccc2F)cc1 (stereo unspecified)	0	9	-16	6	1	-2
CC(=O)N1CC(C)Sc2ccc(S(=O)(=O)NCCc3cccc(C)c3)cc21 (stereo unspecified)	-13	-13	24	23	4	2
Nc1ncnc(Nc2ccccc2Oc2ccccc2)n1	16	4	-11	-4	-5	-8
C=C1C(=O)CC2=C1[C@](Cc1ccc(F)cc1)(C(=O)OC)N(C(=O)c1ccccc1)C2	-12	.	.	7	3	.
Cc1ccc(C(CNS(=O)(=O)c2ccccc2)N2CCN(C)CC2)cc1 (stereo unspecified)	6	25*	-21	-13	-4	-4
COc1ccc(-c2cn(-c3ccc(OC)cc3)c3[n+]2-c2ccccc2CC3)cc1	-3	-13	21	2	-8	-15
c1ccc2c3c([nH]c2c1)CCNC3	-8	-8	-4	0	9	27*
COc1ccc(-c2c[n+]3c(n2-c2ccccc2)SCC3)cc1OC	3	5	-3	1	-5	-8
SMILES	M5 PAM	M1 PAM	CHRM1 antagonist	CHRM5 antagonist	M5 ag	M1 ag
CC1CCC(C(C)C)C(OC(=O)CSc2nccc(=O)[nH]2)C1 (stereo unspecified)	-3	-7	13	8	-5	-7
CCOc1ccc(NC(=O)/C(C#N)=C\c2ccc(N3CCCC3)c(C)c2)cc1	-14	-13	25	50*	40*	2
COc1ccccc1N1CCN(C(=O)Nc2ccc([N+](=O)[O-])cc2)CC1	-7	0	-2	6	0	-3
CN(C)c1ccc(/C=N/NC(=O)C(=O)/C=C2\NC3(CCCC3)Cc3ccccc32)cc1	-5	26*	-11	4	-4	11
COc1ccc(CNC(=O)c2cc3c(C)nc4ccccc4c3o2)c(OC)c1	-19	-19	37*	26	5	-5
Cc1nn(C)c(C(=O)Nc2cccc(Nc3ccccc3)c2)c1[N+](=O)[O-]	-6	-6	26*	7	-4	-1
CC1Sc2ccc(S(=O)(=O)CCC(=O)N3CCN(c4cccc(Cl)c4)CC3)cc2NC1=O (stereo unspecified)	-15	-16	46*	25	6	3
COc1ccc(C(CNC(=O)c2nn(-c3ccccc3)c(=O)c3ccccc23)N2CCOCC2)cc1 (stereo unspecified)	-8	16	-8	4	0	4
O=C1/C(=C/c2ccc3c(c2)OCO3)SC(=S)N1CCC(=O)N(CCO)c1ccccc1	-14	9	-12	67*	82*	2
Cc1cc(C2C(=O)NC(=O)C2=O)c(C)cc1Br (stereo unspecified)	0	5	-16	4	1	-2
COCCNC(=O)c1cccc(OC2CCN(Cc3ccc(C(=O)OC)cc3)CC2)c1	-30	-17	71*	25	-24	19*
S=c1[nH]nc(-c2ccncc2)n1/N=C/c1cn(-c2ccccc2)nc1-c1ccccc1	23*	24	-9	5	17	12
N#Cc1ccccc1NC(=O)CSC1=Nc2ccccc2C2CC=NN12 (stereo unspecified)	-3	6	-2	1	0	-7
CCCC(=O)Nc1cc(C(=O)N(C)CC(OC)OC)ccc1S(=O)(=O)c1ccc(C)cc1	-3	7	-14	6	-3	-5
COc1ccc(N(Cc2ccccc2)C(=O)CSc2nnc(Cn3nnc4ccccc43)o2)cc1	6	14	-24	-1	-6	6
COc1ccccc1-n1cnnc1SCC(=O)NCC1CCCO1 (stereo unspecified)	-6	0	2	1	-1	-4
Cc1cccn2c(=O)c(/C=C(\C#N)C(N)=O)c(N3CCN(Cc4ccc5c(c4)OCO5)CC3)nc12	2	-27	70*	-13	-7	-8
COc1ccc(-c2nnc(NC(=O)C(C)C)s2)c(OC)c1	-17	-10	39*	10	2	-1
Cc1cc(Nc2nc3ccccc3[nH]c2=O)n(-c2ccccc2)n1	23*	8	-25	-9	-2	1
CC1(C)NC(=O)N(CC(=O)OCC(=O)Nc2cccc(F)c2)C1=O	37*	8	-4	9	-5	-5
COc1ccc(-n2nc3c(N4CCC(C(=O)N5CCC(C)CC5)CC4)nnc(C)c3c2C)cc1	-15	-19	37	43*	-5	-6
Cc1ccc(C(C(=O)NCc2ccccc2)N(Cc2cccs2)C(=O)c2ccc3c(c2)OCCO3)cc1 (stereo unspecified)	-18	-17	33*	20	2	-2
COc1ccc(/C=C\C(=O)O[C@@H]2C(O)C(O[C@@H]3OC(C)[C@H](O[C@@H]4OCC(O[C@H]5O[C@H](CO)[C@@H](O)C(O)C5O)C(O)C4O)C(O)C3O)[C@H](OC(=O)[C@]34CCC(C)(C)C[C@@H]3C3=CCC5[C@@]6(C)CC(O)C(O[C@@H]7OC(CO)C(O)[C@H](O)[C@H]7O)[C@@](C)(C(=O)O)C6CC[C@@]5(C)[C@]3(CO)CC4)O[C@H]2C)cc1 (stereo partly specified)	-27	-37	85*	48*	50*	95*
